The source of these data is ChEMBL document CHEMBL3616379, “From carbohydrates to drug-like fragments: Rational development of novel α-amylase inhibitors” (Bioorg Med Chem, 2015).

Activity calls are given as the source filed them. No cut-off for these calls is given here. Bounds are passed on as bounds.

The target of assay [1] is T1, Alpha-amylase 1A (Homo sapiens) (UniProt P0DUB6).
T1 sequence (whole entry): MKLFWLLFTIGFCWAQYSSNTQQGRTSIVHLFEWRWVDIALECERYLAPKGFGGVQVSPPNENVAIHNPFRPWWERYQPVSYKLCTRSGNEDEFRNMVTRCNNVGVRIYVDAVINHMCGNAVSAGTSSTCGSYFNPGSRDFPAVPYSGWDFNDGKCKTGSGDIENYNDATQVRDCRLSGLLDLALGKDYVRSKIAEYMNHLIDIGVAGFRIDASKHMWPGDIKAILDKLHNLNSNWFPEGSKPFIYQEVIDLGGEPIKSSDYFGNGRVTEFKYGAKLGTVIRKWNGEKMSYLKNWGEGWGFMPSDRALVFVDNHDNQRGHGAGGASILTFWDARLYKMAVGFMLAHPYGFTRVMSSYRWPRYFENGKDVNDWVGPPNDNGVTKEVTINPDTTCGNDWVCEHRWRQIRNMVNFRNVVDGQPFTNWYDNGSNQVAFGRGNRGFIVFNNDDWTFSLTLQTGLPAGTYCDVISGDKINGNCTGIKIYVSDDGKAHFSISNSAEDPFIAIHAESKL
Put plainly: Inhibition of human salivary alpha-amylase using GalG2CNP as substrate at 200 uM by UV-Vis spectrophotometric analysis. In outline: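 Single-concentration test at 200 μM inhibitor against human salivary α-amylase (2 nM) with GalG2CNP substrate, 50 mM MES pH 6.0 containing 5 mM Ca(OAc)2, 51.5 mM NaCl, 152 mM NaN3, 37°C. Chloronitrophenol liberation monitored continuously at 400 nm by UV-Vis spectrophotometry.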

In assay [2] the target is Heat shock protein HSP 90-beta (Homo sapiens, UniProt P08238). Put plainly: Inhibition of HSP90 (unknown origin).
Chain of Heat shock protein HSP 90-beta (P08238 whole entry): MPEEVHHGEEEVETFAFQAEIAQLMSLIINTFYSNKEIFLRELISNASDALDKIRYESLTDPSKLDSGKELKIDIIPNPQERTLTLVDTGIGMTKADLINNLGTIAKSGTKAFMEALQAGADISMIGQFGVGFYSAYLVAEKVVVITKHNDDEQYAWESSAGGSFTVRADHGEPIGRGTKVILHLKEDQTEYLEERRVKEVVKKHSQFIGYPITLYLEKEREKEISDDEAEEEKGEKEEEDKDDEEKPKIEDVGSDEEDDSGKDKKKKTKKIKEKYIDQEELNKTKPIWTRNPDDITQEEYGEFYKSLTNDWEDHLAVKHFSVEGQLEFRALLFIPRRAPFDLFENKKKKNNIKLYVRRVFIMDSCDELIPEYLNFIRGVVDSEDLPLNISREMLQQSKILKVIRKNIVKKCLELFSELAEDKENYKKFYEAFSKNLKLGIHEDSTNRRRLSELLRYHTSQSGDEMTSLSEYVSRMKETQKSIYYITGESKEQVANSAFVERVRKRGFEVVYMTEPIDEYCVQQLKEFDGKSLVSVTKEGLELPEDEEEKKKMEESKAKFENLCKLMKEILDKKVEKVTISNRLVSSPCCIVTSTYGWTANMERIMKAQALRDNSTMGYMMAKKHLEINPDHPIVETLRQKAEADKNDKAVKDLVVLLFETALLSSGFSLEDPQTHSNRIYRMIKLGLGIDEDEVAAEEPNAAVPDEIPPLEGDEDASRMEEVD
In assay [3] the target is T2, Pancreatic alpha-amylase (Sus scrofa, UniProt P00690).
T2 sequence (P00690 whole entry): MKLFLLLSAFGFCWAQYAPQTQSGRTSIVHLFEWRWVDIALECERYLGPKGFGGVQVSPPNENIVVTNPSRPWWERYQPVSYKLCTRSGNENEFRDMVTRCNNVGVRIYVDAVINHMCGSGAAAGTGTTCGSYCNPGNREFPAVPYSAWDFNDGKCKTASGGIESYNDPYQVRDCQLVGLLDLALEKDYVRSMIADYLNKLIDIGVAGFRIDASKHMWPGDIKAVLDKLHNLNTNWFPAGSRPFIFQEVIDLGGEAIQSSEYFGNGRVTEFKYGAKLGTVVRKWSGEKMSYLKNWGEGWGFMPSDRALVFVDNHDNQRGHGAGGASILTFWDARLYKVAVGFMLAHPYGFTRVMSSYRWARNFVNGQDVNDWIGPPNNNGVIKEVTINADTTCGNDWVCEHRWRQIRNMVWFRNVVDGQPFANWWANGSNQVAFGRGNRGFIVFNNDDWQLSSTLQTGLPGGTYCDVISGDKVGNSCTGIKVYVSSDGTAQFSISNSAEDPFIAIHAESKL
Put plainly: Inhibition of porcine pancreatic alpha-amylase using DP17 amylose as substrate preincubated for 5 mins followed by substrate addition by copper-bicinchoninate method.

In assay [4] the target is Alpha-amylase type A isozyme (Hordeum vulgare, UniProt P00693). The assay is described as follows: Inhibition of recombinant barley alpha-amylase isozyme-1 using DP17 amylose as substrate preincubated for 5 mins followed by substrate addition by copper-bicinchoninate method.
Chain of Alpha-amylase type A isozyme (P00693 whole entry): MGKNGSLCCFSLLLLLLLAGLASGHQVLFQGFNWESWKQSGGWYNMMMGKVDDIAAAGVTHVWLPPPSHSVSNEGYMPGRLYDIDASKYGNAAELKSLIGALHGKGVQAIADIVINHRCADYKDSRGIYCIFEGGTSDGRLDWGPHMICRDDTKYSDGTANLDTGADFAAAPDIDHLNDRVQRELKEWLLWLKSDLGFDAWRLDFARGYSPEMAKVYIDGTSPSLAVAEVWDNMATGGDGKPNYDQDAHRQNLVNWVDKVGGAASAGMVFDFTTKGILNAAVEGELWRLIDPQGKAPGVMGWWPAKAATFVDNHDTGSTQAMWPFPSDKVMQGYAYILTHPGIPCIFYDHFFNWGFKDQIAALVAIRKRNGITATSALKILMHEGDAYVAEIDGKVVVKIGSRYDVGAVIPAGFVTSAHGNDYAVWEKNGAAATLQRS
Assay [5] concerns the target T2, Pancreatic alpha-amylase. Put plainly: Inhibition of porcine pancreatic alpha-amylase using soluble starch as substrate after 30 mins by Bernfeld method.

As usually defined, the IC50 is the concentration at which inhibition is half-maximal. Turning to `CCc1cc(C(=O)Cn2cnc3ccccc32)c(O)cc1O`, the inhibition result in assay [1] was “inactive”. For the same compound, the IC50 in assay [2] was greater than 50 µM.

A word on the Ki: it is the dissociation constant of the complex between target and ligand, obtained from inhibition or displacement. On to `O=S(=O)(O)O[C@@H](CO)[C@@H](O)CN1C[C@@H](O)[C@H](O)[C@H]1CO`, for which the Ki (at Pancreatic alpha-amylase [3]; in assay [4]) was less than 10000 µM throughout.

Compound `O=C(/C=C/c1ccccc1)c1ccccc1` [CHALCONE] came in with a Ki at Pancreatic alpha-amylase [5] of 48 µM.
